According to ChEMBL document CHEMBL4385592, “4-Imidazo[2,1-b]thiazole-1,4-DHPs and neuroprotection: preliminary study in hits searching” (Eur J Med Chem, 2019):

Assays:
Left cardiac atrium [1] = assay: Negative inotropic activity in guinea pig left atrium assessed as decrease in developed tension at 10^-4 M relative to control; assay type: ADME, tissue-based, Cavia porcellus; design: scale not given: the % may be the effect or the level left; conditions: 100 µM
[2] = target: T1, Voltage-gated L-type calcium channel (Homo sapiens, UniProt Q13936+Q13698+Q01668+O60840); assay: Inhibition of voltage-dependent L-type calcium channel in human SH-SY5Y cells assessed as protection against glutamate-induced excitotoxicity by measuring recovery of cell viability at 20 uM measured after 24 hrs by alamar blue-based fluorescence method relative to control
Left cardiac atrium [3] = assay: Negative inotropic activity in guinea pig left atrium assessed as decrease in developed tension at 0.001 to 100 uM relative to control; assay type: ADME, tissue-based; conditions: Cavia porcellus
Aorta [4] = assay: Inhibition of calcium-induced contraction in K+-depolarized guinea pig aortic strips at 10^-4 M relative to control; assay type: tissue-based; conditions: Cavia porcellus
[5] = target: T1, Voltage-gated L-type calcium channel; assay: (§1) Inhibition of voltage-dependent L-type calcium channel in human U373MG cells assessed as protection against oxygen glucose deprivation/reperfusion-induced injury by measuring recovery of cell viability at 20 uM administered at onset of reperfusion period measured after 16 hrs by alamar blue assay relative to control; assay type: cell-based
Summary of the method: (§2)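 U-373 MG astrocytoma cells seeded at 30000 cells/ml and grown 24 or 48 h (37 °C/5% CO2). OGD: 24 h at 37 °C in glucose-free DMEM pre-bubbled with 95% N2/5% CO2, in a sealed nitrogen-flushed chamber. Then 16 h reperfusion in normal medium; compounds added at reperfusion, diluted from DMSO stock (DMSO ≤0.1%). Viability by alamarBlue, 4 h at 37 °C, fluorescence ex 530–560/em 590 nm. Expressed as % recovery from injury, mean ± S.E. of ≥3 experiments in sixuplicate.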

[6] = target: T1, Voltage-gated L-type calcium channel; assay: as §1, with “1” for “20”; assay type: cell-based; summary of the method: as §2
Right cardiac atrium [7] = assay: Negative chronotropic activity in guinea pig spontaneously beating right atrium assessed as decrease in atrial rate; assay type: tissue-based; conditions: Cavia porcellus
[8] = target: T1, Voltage-gated L-type calcium channel; assay: Inhibition of voltage-dependent L-type calcium channel in human SH-SY5Y cells assessed as protection against glutamate-induced excitotoxicity by measuring recovery of cell viability at 1 uM measured after 24 hrs by alamar blue-based fluorescence method relative to control
Right cardiac atrium [9] = assay: Negative chronotropic activity in guinea pig spontaneously beating right atrium assessed as decrease in atrial rate at 5 x 10^-5 M relative to control; assay type: tissue-based, Cavia porcellus; design: scale not given: the % may be the effect or the level left; conditions: 50 µM
Left cardiac atrium [10] = assay: Negative inotropic activity in guinea pig left atrium assessed as decrease in developed tension at 5 x 10^-6 M relative to control; assay type: ADME, tissue-based, Cavia porcellus; design: scale not given: the % may be the effect or the level left; conditions: 5 µM
[11] = target: T2, Voltage-gated L-type calcium channel (Rattus norvegicus, UniProt P22002+Q02485+P27732); assay: as §1, with “Wistar rat brain slices” for “human U373MG cells”, “LDH release” for “cell viability”, “90 mins” for “16 hrs”, “spectrophotometric” for “alamar blue”; design: scale not given: the % may be the effect or the level left; conditions: 1.5 h
Aorta [12] = assay: Inhibition of calcium-induced contraction in K+-depolarized guinea pig aortic strips at 5 x 10^-5 M relative to control; assay type: tissue-based; conditions: Cavia porcellus
[13] = target: T2, Voltage-gated L-type calcium channel; assay: as §1, with “Wistar rat brain slices” for “human U373MG cells”, “edema formation” for “cell viability”, “90 mins” for “16 hrs by alamar blue assay”; design: scale not given: the % may be the effect or the level left; conditions: 1.5 h
Right cardiac atrium [14] = assay: Negative chronotropic activity in guinea pig spontaneously beating right atrium assessed as decrease in atrial rate at 10^-5 M relative to control; assay type: ADME, tissue-based, Cavia porcellus; design: scale not given: the % may be the effect or the level left; conditions: 10 µM
Left cardiac atrium [15] = assay: Negative inotropic activity in guinea pig left atrium assessed as decrease in developed tension at 10^-6 M relative to control; assay type: ADME, tissue-based, Cavia porcellus; design: scale not given: the % may be the effect or the level left; conditions: 1 µM
Right cardiac atrium [16] = assay: Negative inotropic activity in guinea pig right atrium assessed as decrease in developed tension at 10^-5 M relative to control; assay type: ADME, tissue-based, Cavia porcellus; design: scale not given: the % may be the effect or the level left; conditions: 10 µM
Left cardiac atrium [17] = assay: Negative inotropic activity in guinea pig left atrium assessed as decrease in developed tension at 5 x 10^-7 M relative to control; assay type: ADME, tissue-based, Cavia porcellus; design: scale not given: the % may be the effect or the level left; conditions: 0.5 µM
[18] = tested on: Left cardiac atrium (Cavia porcellus); assay: Negative inotropic activity in guinea pig left atrium assessed as decrease in developed tension
[19] = Selectivity ratio of EC50 for negative chronotropic activity in guinea pig spontaneously beating right atrium to EC50 for negative inotropic activity in guinea pig left atrium; assay type: ADME, tissue-based, Cavia porcellus
Left cardiac atrium [20] = assay: Negative inotropic activity in guinea pig left atrium assessed as decrease in developed tension at 5 x 10^-5 M relative to control; assay type: ADME, tissue-based, Cavia porcellus; design: scale not given: the % may be the effect or the level left; conditions: 50 µM
Left cardiac atrium [21] = assay: Negative inotropic activity in guinea pig left atrium assessed as decrease in developed tension at 10^-5 M relative to control; design: scale not given: the % may be the effect or the level left; conditions: 10 µM

| SMILES | Activity [2] | EC50 (Left cardiac atrium [3]) | inhibition at 100 µM (Aorta [4]) | Activity [5] | Activity [6] | EC50 (Right cardiac atrium [7]) | Activity [8] | Activity [11] | Activity [13] | Activity (Right cardiac atrium [14]) | other results |
| --- | --- | --- | --- | --- | --- | --- | --- | --- | --- | --- | --- |
| CCOC(=O)C1=C(C)NC(C)=C(C(=O)OCC)C1c1c(-c2ccc(Cl)cc2)nc2sc(Cl)cn12 | 47.1% | 3500 nM | 45% | < 5% | < 5% | 1730 nM | 25.1% | – | – | – | Activity (Left cardiac atrium [1]): 73%; Activity (Right cardiac atrium [9]): 94% |
| COC(=O)C1=C(C)NC(C)=C(C(=O)OC)C1c1c(-c2c(OC)ccc(OC)c2[N+](=O)[O-])nc2sc(Cl)cn12 | 36.8% | – | – | < 5% | < 5% | – | 13.1% | – | – | – | – |
| CCOC(=O)C1=C(C)NC(C)=C(C(=O)OCC)C1c1c(-c2ccc(OC)c(OC)c2)nc2sc(Br)cn12 | 33.4% | – | – | 55.1% | 9% | 310 nM | 18.2% | 57.8% | 89.1% | 90% | Activity (Left cardiac atrium [10]): 39%; inhibition at 50 µM (Aorta [12]): 5% |
| CCOC(=O)C1=C(C)NC(C)=C(C(=O)OCC)C1c1c(-c2c(F)cccc2F)nc2sccn12 | 27.7% | – | 28% | < 5% | < 5% | – | 19.5% | – | – | 35% | Activity (Left cardiac atrium [15]): 33% |
| COC(=O)C1=C(C)NC(C)=C(C(=O)OC)C1c1c(-c2cccc(OC)c2)nc2sccn12 | < 5% | – | – | < 5% | < 5% | – | < 5% | – | – | – | – |
| COC(=O)C1=C(C)NC(C)=C(C(=O)OC)C1c1c(-c2ccc(OC(F)(F)F)cc2)nc2sccn12 | 37.7% | – | – | 54.2% | 52.3% | – | 37.4% | 93.8% | 93.8% | – | – |
| COC(=O)C1=C(C)NC(C)=C(C(=O)OC)C1c1c(-c2ccc(C(F)(F)F)cc2)nc2sccn12 | 36.6% | – | – | < 5% | < 5% | – | 17.5% | – | – | – | – |
| CCOC(=O)C1=C(C)NC(C)=C(C(=O)OCC)C1c1c(-c2cc([N+](=O)[O-])c(Cl)cc2Cl)nc2sc(CC)cn12 | 41.6% | 33 nM | 15% | 26.7% | 21.2% | – | 14.7% | 18% | < 5% | 40% | Activity (Right cardiac atrium [16]): 58%; Activity (Left cardiac atrium [17]): 67%; EC50 [18]: 1470 nM |
| COC(=O)C1=C(C)NC(C)=C(C(=O)OC)C1c1c(-c2cc(OC)c([N+](=O)[O-])cc2OC)nc2sccn12 | 46.3% | – | – | < 5% | < 5% | – | 31.5% | – | – | – | – |
| COC(=O)C1=C(C)NC(C)=C(C(=O)OC)C1c1c(-c2ccccc2)nc2scc(C)n12 | 130% | – | – | < 5% | < 5% | – | 85.1% | 100.65% | 82.5% | – | – |
| CCOC(=O)C1=C(C)NC(C)=C(C(=O)OCC)C1c1c(-c2cc(OC)ccc2OC)nc2sccn12 | 67.4% | – | – | 65.7% | 36.6% | – | 42.8% | 87% | 75.8% | – | – |
| CCOC(=O)C1=C(C)NC(C)=C(C(=O)OCC)C1c1c(-c2ccc(F)cc2)nc2sc(Cl)cn12 | 47.5% | 49 nM | 3% | 33.7% | 32.6% | 1730 nM | 44.9% | 61.9% | < 5% | 83% | Ratio EC50 [19]: 25 to 56; Activity (Left cardiac atrium [15]): 62% |
| CCOC(=O)C1=C(C)NC(C)=C(C(=O)OCC)C1c1c(-c2cc(OC)cc(OC)c2)nc2sc(Br)cn12 | 42.4% | 25 nM | – | 29.6% | < 5% | 640 nM | 17.4% | 14.5% | < 5% | 80% | Ratio EC50 [19]: < 10; inhibition at 50 µM (Aorta [12]): 7%; Activity (Left cardiac atrium [15]): 93% |
| CCOC(=O)C1=C(C)NC(C)=C(C(=O)OCC)C1c1c(-c2ccc(F)cc2)nc2sc(Br)cn12 | < 5% | – | – | < 5% | < 5% | – | < 5% | – | – | 25% | Activity (Left cardiac atrium [20]): 37%; inhibition at 50 µM (Aorta [12]): 7% |
| COC(=O)C1=C(C)NC(C)=C(C(=O)OC)C1c1c(-c2cc(OC)ccc2OC)nc2sc(Cl)cn12 | 108.4% | – | – | 99.6% | 78.8% | – | 42% | 81.3% | 91.8% | – | – |
| CCOC(=O)C1=C(C)NC(C)=C(C(=O)OCC)C1c1c(-c2ccccc2F)nc2sccn12 | 62.2% | 5150 nM | – | 36.8% | < 5% | 980 nM | 53.2% | – | – | 86% | Activity (Left cardiac atrium [20]): 55%; inhibition at 50 µM (Aorta [12]): 17% |
| COC(=O)C1=C(C)NC(C)=C(C(=O)OC)C1c1c(C(F)(F)F)nc2sc(C)cn12 | 44.1% | – | – | < 5% | < 5% | – | 35.4% | 100.3% | 63.7% | – | – |
| CCOC(=O)C1=C(C)NC(C)=C(C(=O)OCC)C1c1c(-c2cc(OC)ccc2OC)nc2sc(C)cn12 | < 5% | 250 nM | 43% | < 5% | < 5% | 4810 nM | < 5% | – | – | 78% | Ratio EC50 [19]: 20; Activity (Left cardiac atrium [21]): 89% |
| COC(=O)C1=C(C)NC(C)=C(C(=O)OC)C1c1c(-c2cc(OC)ccc2OC)nc2sccn12 | 99% | – | – | 96.7% | 82.9% | – | 51.9% | 83.9% | 77.6% | – | – |
| COC(=O)C1=C(C)NC(C)=C(C(=O)OC)C1c1c(-c2ccccc2OC)nc2sccn12 | < 5% | – | – | < 5% | < 5% | – | < 5% | – | – | – | – |
| COC(=O)C1=C(C)NC(C)=C(C(=O)OC)C1c1c(C(F)(F)F)nc2sccn12 | 84.5% | – | – | 86.7% | 73% | – | 44.1% | 79.2% | 105.4% | – | – |
| CCOC(=O)C1=C(C)NC(C)=C(C(=O)OCC)C1c1c(-c2ccc(Cl)c([N+](=O)[O-])c2)nc2sc(C)cn12 | < 5% | 190 nM | 24% | < 5% | < 5% | 8480 nM | < 5% | < 5% | < 5% | 50% | Ratio EC50 [19]: 25 to 56; Activity (Left cardiac atrium [10]): 64% |
| C=CCOC(=O)C1=C(C)NC(C)=C(C(=O)OCC=C)C1c1c(-c2cc(OC)c([N+](=O)[O-])cc2OC)nc2sccn12 | 52.3% | 25 nM | 15% | < 5% | < 5% | 2380 nM | 40.6% | 51.2% | 82% | 92% | Ratio EC50 [19]: 95; Activity (Left cardiac atrium [10]): 96% |
| CCOC(=O)C1=C(C)NC(C)=C(C(=O)OCC)C1c1c(-c2ccc(F)cc2)nc2sc(C)cn12 | 43.1% | – | 12% | 13.2% | 9.1% | 23 nM | 28.9% | – | – | – | Activity (Left cardiac atrium [15]): 37%; Activity (Right cardiac atrium [9]): 86% |
